Calls of active or inactive are those of the source. The rule behind the calls is not given here.
Key:
[1] = AUC in Sprague-Dawley rat at 3 mg/kg, po administered as spray-dried dispersion formulation and measured after 24 hrs by LC-MS/MS analysis; type: ADME, organism-based; design: dose 3 mg/kg, time 24 hrs, route po; details: in vivo
How it was run: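 Rats were dosed orally at 3, 10 and 30 mg/kg with a spray-dried dispersion of the free base and HPMCP-HP55 polymer (25%/75%), in 30% Dexolve. Total plasma Cmax and AUC were measured, N = 3.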

Rattus norvegicus = experiment: Reversal of haloperidol-induced catalepsy Sprague-Dawley rat model at 0.3 to 30 mg/kg,po and measured upto 6 hrs; type: functional, organism-based; details: dose 0.3-30 mg/kg
How it was run: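 Time course in the haloperidol (1.5 mg/kg i.p.) catalepsy model in rats after a single 30 mg/kg oral dose, followed for up to 6 h. Satellite rats dosed in parallel gave plasma and CSF exposures.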

[2] = Drug uptake in plasma of haloperidol-induced catalepsy Sprague-Dawley rat model at 0.3 to 30 mg/kg,po; type: ADME, organism-based; details: in vivo, dose 0.3-30 mg/kg
How it was run: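 Rats were given haloperidol 1.5 mg/kg i.p. to induce catalepsy and dosed orally at 0.3–30 mg/kg, N = 8–10 per group. Total plasma and CSF concentrations were measured alongside the catalepsy read-out. Satellite rats were used for PK in the time-course study.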

[3] = AUC (0 to infinity) in Cynomolgus monkey at 3 mg/kg, po and measured upto 24 hrs by LC-MS/MS analysis; type: ADME, organism-based, Macaca fascicularis; design: time < 24 hrs, dose 3 mg/kg, route po; details: in vivo
How it was run: (§1)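 Single oral 3 mg/kg dose in mouse, SD rat, beagle dog and cynomolgus monkey. Total plasma exposure after the oral dose gave Cmax, Tmax, AUC0-inf and F. Values are means of two to three animals.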

[4] = Cmax in Cynomolgus monkey at 3 mg/kg, po and measured upto 24 hrs by LC-MS/MS analysis; type: ADME, organism-based, Macaca fascicularis; design: dose 3 mg/kg, time < 24 hrs, route po; details: in vivo
How it was run: (§2)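 Single oral 3 mg/kg dose in mouse, SD rat, beagle and cyno. Cmax is the peak total plasma concentration. Values are means of two to three animals.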

[5] = Volume of distribution at steady state in Cynomolgus monkey at 0.2 mg/kg, iv and measured upto 24 hrs by LC-MS/MS analysis; type: ADME, organism-based, Macaca fascicularis; details: in vivo, read-out: Vdss
How it was run: (§3)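 Single-dose iv and oral PK in separate arms: mouse 1 mg/kg iv / 3 mg/kg po, SD rat 0.2/3, beagle 0.5/3, cynomolgus 0.2/3 mg/kg. Plasma parameters (Vss, Tmax, F) are means of two to three animals per species.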

[6] = Cmax in Beagle dog at 3 mg/kg, po and measured upto 24 hrs by LC-MS/MS analysis; type: ADME, organism-based, Canis lupus familiaris; design: dose 3 mg/kg, time < 24 hrs, route po; details: in vivo; how it was run: as §2
[7] = Elimination half life in Beagle dog at 0.5 mg/kg, iv and measured upto 24 hrs by LC-MS/MS analysis; type: ADME, organism-based, Canis lupus familiaris; details: in vivo, read-out: beta t1/2 (converted)
How it was run: (§4)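 Single intravenous doses: mouse 1 mg/kg, SD rat 0.2 mg/kg, beagle dog 0.5 mg/kg, cynomolgus monkey 0.2 mg/kg. Plasma clearance, Vss and elimination half-life came from the plasma profiles. Values are means of two to three animals.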

[8] = Volume of distribution at steady state in Beagle dog at 0.5 mg/kg, iv and measured upto 24 hrs by LC-MS/MS analysis; type: ADME, organism-based, Canis lupus familiaris; details: in vivo, read-out: Vdss; how it was run: as §3
[9] = Clearance in Beagle dog plasma at 0.5 mg/kg, iv and measured upto 24 hrs by LC-MS/MS analysis; type: ADME, organism-based, Canis lupus familiaris; how it was run: as §4
[10] = AUC (0 to infinity) in Sprague-Dawley rat at 3 mg/kg, po and measured upto 24 hrs by LC-MS/MS analysis; type: ADME, organism-based; design: time < 24 hrs, dose 3 mg/kg, route po; details: in vivo; how it was run: as §1
[11] = Tmax in Sprague-Dawley rat at 3 mg/kg, po and measured upto 24 hrs by LC-MS/MS analysis; type: ADME, organism-based; details: in vivo; how it was run: as §3
[12] = Volume of distribution at steady state in Sprague-Dawley rat at 0.2 mg/kg, iv and measured upto 24 hrs by LC-MS/MS analysis; type: ADME, organism-based; details: in vivo, read-out: Vdss; how it was run: as §3
[13] = Tmax in CD-1 mouse plasma at 3 mg/kg, po and measured upto 24 hrs by LC-MS/MS analysis; type: ADME, organism-based; how it was run: as §3
[14] = AUC (0 to infinity) in CD-1 mouse plasma at 3 mg/kg, po and measured upto 24 hrs by LC-MS/MS analysis; type: ADME, organism-based; design: dose 3 mg/kg, time < 24 hrs, route po; how it was run: as §1
P-gp (ABCB1) = P-gp (ABCB1) (Homo sapiens, UniProt P08183); experiment: Substrate activity at human P-gp assessed as apparent permeability; type: ADME; details: not told
P-gp (ABCB1), sequence (P08183 whole entry): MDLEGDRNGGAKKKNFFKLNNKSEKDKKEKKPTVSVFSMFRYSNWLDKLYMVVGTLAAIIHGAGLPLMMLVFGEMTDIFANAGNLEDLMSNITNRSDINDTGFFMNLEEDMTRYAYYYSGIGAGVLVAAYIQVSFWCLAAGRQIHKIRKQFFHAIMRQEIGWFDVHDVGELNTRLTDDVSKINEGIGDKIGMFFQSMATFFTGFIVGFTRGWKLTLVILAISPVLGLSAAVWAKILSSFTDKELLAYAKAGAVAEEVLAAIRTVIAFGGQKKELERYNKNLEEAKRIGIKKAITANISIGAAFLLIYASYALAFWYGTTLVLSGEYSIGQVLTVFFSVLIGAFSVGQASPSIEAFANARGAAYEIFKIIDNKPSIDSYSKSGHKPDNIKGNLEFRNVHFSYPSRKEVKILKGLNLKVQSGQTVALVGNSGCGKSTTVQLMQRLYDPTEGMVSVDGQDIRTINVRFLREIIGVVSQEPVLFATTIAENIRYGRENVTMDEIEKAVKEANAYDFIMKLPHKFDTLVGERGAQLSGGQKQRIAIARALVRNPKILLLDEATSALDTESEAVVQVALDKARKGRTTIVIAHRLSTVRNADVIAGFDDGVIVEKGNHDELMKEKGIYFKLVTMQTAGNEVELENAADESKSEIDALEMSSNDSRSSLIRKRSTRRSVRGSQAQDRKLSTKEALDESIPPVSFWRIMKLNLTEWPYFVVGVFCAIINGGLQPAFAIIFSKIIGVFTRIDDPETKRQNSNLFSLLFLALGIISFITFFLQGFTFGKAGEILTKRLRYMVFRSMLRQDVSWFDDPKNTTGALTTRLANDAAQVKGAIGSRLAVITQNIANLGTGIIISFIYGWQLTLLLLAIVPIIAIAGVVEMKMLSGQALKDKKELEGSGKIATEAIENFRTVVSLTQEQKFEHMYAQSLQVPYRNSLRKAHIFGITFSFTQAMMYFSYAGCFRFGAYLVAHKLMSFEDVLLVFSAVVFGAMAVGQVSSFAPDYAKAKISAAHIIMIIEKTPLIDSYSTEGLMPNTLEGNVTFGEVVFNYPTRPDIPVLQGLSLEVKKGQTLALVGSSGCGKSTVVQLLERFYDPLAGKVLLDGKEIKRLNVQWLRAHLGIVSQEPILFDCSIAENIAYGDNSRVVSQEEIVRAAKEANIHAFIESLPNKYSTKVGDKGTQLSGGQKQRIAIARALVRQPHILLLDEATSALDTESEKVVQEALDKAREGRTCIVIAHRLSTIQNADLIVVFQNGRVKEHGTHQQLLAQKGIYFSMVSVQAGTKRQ

[15] = Unbound brain-to-plasma concentration ratio in cynomolgus monkey at 0.2 mg/kg, iv and measured upto 1 hrs by LC-MS/MS analysis; type: ADME, organism-based, Macaca fascicularis; details: read-out: K(p,uu,brain)
Cytochrome P450 2B6 = Cytochrome P450 2B6 (Homo sapiens, UniProt P20813); experiment: Induction of CYP2B6 in human hepatocytes; type: ADME, cell-based
Cytochrome P450 2B6, sequence (P20813 whole entry): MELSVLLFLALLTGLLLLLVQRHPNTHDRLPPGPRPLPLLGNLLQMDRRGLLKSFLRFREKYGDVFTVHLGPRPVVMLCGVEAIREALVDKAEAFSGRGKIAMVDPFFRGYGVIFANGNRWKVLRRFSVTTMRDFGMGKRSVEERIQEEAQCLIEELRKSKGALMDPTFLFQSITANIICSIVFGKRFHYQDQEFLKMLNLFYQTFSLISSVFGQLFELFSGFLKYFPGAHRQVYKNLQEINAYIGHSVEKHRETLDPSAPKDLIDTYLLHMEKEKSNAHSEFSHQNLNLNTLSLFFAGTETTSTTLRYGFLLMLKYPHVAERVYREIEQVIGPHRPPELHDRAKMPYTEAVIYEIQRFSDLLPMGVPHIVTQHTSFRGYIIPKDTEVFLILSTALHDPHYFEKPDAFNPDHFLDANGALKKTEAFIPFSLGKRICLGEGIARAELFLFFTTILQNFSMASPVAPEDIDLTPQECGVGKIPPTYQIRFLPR
How it was run: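 CYP1A2, 2B6 and 3A4 induction measured in human hepatocytes.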

[16] = target: Nuclear receptor subfamily 1 group I member 2 (Rattus norvegicus, UniProt Q9R1A7); experiment: Activation of rat PXR
Nuclear receptor subfamily 1 group I member 2 (Rattus norvegicus, UniProt Q9R1A7), sequence (Q9R1A7 whole entry): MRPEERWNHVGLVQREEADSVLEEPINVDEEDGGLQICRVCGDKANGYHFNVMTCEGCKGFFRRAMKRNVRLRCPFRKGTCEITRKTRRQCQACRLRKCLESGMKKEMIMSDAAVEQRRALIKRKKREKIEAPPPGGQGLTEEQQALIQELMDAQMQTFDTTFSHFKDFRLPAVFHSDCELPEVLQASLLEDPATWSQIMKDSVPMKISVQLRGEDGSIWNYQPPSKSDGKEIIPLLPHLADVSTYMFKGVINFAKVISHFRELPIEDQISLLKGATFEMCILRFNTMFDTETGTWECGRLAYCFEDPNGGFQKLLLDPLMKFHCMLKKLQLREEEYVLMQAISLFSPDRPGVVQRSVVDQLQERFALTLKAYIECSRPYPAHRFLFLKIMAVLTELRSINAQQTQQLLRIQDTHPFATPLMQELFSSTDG

[17] = target: Nuclear receptor subfamily 1 group I member 2 (Homo sapiens, UniProt O75469); experiment: Activation of human PXR
[18] = target: Aryl hydrocarbon receptor (Homo sapiens, UniProt P35869); experiment: Activation of human AhR
[19] = Metabolic stability in cynomolgus monkey liver microsomes assessed as intrinsic clearance at 1 uM preincubated for 5 mins followed by NADPH addition and measured for 45 mins by LC/MS/MS analysis; type: ADME, Macaca fascicularis, Microsome; details: time 50 min, read-out: CLH
[20] = Protein binding in cynomolgus monkey plasma assessed as fraction unbound incubated for 4 hrs by equilibrium dialysis based LC/MS/MS analysis; type: ADME, cell-free, Macaca fascicularis
[21] = Lipophilicity, logP of the compound; type: physicochemical; details: octanol/water
[22] = Genotoxicity in Salmonella typhimurium TA98 in presence of S9 fraction by Ames test; type: toxicity, subcellular; details: salmonella enterica subsp. enterica serovar typhimurium
How it was run: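 Ames bacterial reverse mutation test in strains TA98 and […], run with and without S9 metabolic activation.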

KCNQ1/MINK = KCNQ1/MINK (Homo sapiens, UniProt P51787+Q8N4C8); experiment: Inhibition of KCNQ1/MINK (unknown origin) at 10 uM; type: toxicity
How it was run: (§5)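 Cardiac ion channel electrophysiology (functional EP) panel, with percent inhibition measured at 10 μM.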

Cav1.2 = Cav1.2 (Homo sapiens, UniProt Q13936); experiment: Inhibition of Cav1.2 (unknown origin) at 10 uM; type: toxicity; how it was run: as §5
Kv4.3/KChIP2 = Kv4.3/KChIP2 (Homo sapiens, UniProt Q9NS61+Q9UK17); experiment: Inhibition of Kv4.3/KChIP2 (unknown origin) at 10 uM; type: toxicity; how it was run: as §5
Kv4.3/KChIP2, sequence (Q9UK17 whole entry): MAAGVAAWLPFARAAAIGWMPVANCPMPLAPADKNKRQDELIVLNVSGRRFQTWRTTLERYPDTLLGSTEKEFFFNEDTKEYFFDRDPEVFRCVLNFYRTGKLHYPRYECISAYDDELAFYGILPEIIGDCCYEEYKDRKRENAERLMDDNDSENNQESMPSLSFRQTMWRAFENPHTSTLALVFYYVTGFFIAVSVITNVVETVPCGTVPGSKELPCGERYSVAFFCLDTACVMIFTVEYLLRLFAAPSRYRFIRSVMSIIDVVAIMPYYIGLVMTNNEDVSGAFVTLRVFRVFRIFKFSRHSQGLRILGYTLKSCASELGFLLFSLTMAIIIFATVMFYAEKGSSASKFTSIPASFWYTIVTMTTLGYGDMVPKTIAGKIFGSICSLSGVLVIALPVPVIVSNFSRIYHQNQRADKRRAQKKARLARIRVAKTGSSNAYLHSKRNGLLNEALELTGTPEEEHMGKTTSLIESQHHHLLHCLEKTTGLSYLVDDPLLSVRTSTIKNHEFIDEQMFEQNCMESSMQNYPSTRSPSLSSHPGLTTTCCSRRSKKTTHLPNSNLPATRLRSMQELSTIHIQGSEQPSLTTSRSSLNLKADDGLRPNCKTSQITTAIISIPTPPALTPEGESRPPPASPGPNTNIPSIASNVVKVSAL
Kv4.3/KChIP2, sequence (Q9NS61 whole entry): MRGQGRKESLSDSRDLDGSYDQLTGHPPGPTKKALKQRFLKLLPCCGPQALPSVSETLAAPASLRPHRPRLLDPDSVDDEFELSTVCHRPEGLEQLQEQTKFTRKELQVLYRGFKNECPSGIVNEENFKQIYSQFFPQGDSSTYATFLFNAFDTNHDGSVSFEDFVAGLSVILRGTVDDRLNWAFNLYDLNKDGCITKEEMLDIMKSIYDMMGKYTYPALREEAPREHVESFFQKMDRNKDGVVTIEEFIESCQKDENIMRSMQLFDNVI

[23] = target: Amine oxidase [flavin-containing] B (Homo sapiens, UniProt P27338); experiment: Binding affinity to MAO-B (unknown origin)
[24] = target: Metabotropic glutamate receptor 8 (Rattus norvegicus, UniProt P70579); experiment: Positive allosteric modulator activity at rat mGlu8 in human HEK cells co-expressing […] assessed as increase in by thallium flux preincubated for 2.5 mins followed by gluatamate addition by thallium flux assay; type: cell-based
Metabotropic glutamate receptor 8, sequence (P70579 whole entry): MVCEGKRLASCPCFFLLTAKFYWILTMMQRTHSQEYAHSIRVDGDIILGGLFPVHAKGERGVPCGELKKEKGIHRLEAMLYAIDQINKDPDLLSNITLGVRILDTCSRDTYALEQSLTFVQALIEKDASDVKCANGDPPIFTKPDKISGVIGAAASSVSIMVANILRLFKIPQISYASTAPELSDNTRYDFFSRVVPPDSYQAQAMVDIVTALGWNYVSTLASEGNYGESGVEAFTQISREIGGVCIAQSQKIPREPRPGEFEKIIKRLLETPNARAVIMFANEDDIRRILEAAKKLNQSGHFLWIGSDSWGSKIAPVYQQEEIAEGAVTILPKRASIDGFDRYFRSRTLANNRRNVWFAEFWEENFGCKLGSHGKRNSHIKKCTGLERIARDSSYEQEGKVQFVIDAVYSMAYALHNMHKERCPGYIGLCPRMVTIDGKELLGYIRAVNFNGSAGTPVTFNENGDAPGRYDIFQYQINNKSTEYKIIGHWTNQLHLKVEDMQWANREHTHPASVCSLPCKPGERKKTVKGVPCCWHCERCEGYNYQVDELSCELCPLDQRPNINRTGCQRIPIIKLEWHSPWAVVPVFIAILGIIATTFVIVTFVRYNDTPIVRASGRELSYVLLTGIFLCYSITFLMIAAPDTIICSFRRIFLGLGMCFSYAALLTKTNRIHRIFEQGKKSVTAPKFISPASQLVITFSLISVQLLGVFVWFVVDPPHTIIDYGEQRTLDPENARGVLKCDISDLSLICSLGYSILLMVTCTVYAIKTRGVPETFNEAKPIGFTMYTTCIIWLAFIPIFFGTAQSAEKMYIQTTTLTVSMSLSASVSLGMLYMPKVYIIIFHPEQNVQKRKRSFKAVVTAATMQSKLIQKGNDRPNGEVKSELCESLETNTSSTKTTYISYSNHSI

[25] = target: Metabotropic glutamate receptor 7 (Rattus norvegicus, UniProt P35400); experiment: Positive allosteric modulator activity at rat mGlu7 in human HEK cells co-expressing […] assessed as increase in by thallium flux preincubated for 2.5 mins followed by gluatamate addition by thallium flux assay; type: cell-based
Metabotropic glutamate receptor 7, sequence (P35400 whole entry): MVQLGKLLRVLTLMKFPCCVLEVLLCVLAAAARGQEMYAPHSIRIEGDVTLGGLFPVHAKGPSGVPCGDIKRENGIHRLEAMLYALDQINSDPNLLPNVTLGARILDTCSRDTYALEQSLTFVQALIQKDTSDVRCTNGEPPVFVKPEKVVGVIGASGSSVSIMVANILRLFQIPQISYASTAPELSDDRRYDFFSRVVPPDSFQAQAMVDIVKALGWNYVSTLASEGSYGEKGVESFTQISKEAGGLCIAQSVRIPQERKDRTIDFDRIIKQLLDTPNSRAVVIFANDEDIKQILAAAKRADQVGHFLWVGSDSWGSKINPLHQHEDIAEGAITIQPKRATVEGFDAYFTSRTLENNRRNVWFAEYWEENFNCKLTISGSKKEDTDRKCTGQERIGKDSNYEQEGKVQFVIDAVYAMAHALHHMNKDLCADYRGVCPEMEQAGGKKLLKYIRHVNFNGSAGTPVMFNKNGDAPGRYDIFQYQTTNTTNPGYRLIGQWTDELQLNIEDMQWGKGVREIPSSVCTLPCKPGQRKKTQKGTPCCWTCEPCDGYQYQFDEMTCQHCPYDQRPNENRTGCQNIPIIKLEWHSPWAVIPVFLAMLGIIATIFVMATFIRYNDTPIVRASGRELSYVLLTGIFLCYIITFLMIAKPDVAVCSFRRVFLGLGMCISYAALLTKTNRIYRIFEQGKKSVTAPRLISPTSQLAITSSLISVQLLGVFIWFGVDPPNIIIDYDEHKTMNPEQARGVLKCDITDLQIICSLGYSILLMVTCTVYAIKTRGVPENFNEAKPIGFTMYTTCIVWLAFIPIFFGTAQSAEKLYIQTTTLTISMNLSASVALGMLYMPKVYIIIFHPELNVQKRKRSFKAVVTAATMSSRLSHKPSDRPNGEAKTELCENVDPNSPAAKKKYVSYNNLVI

[26] = target: Metabotropic glutamate receptor 3 (Rattus norvegicus, UniProt P31422); experiment: Positive allosteric modulator activity at rat mGlu3 in human HEK cells co-expressing […] assessed as increase in by thallium flux preincubated for 2.5 mins followed by gluatamate addition by thallium flux assay; type: cell-based

AUC at 24 h [1]: 5.92 µM·h
AUC(0-inf) [3]: 2.81 µM·h
Cmax [4]: 260 nM
Vd [5]: 3.2 L/kg
Cmax [6]: 490 nM
half-life [7]: 2.95 h
Vd [8]: 4.3 L/kg
clearance [9]: 31.6 mL/min/kg
AUC(0-inf) [10]: 9.66 µM·h
Tmax [11]: 2 h
Vd [12]: 3 L/kg
Tmax [13]: 0.42 h
AUC(0-inf) [14]: 1.55 µM·h
Papp (P-gp (ABCB1)): 8 ×10⁻⁶ cm/s
Kp uu at 1 h [15]: 0.07
Activity (Cytochrome P450 2B6): Not Active
Activity [16]: Not Active
Activity [17]: Not Active
Activity [18]: Not Active
CLint scaled at 1 µM [19]: 8.8 mL/min/kg
fraction unbound at 4 h [20]: 0.016
logP [21]: 3.78
EC50 [23]: > 30 µM
EC50 [24]: > 10 µM
EC50 [25]: > 10 µM
EC50 [26]: > 10 µM
Structure (SMILES): FC(F)(F)c1nccc2cc(Nc3n[nH]c4ncccc34)ccc12
Activity (Rattus norvegicus): Active
concentration [2]: 322 nM
Activity [22]: Non-Toxic
inhibition at 10 µM (KCNQ1/MINK): < 50%
inhibition at 10 µM (Cav1.2): < 50%
inhibition at 10 µM (Kv4.3/KChIP2): < 50%
